Experimental data as given in publication PMC9263996 (iScience, 2022).
Entries after “also recorded” stand apart in the source; their conditions may differ.

What was measured:
MaltOBP24 [1] = biological target: T1, MaltOBP24 (Monochamus alternatus, UniProt A0A1I9HZN3); assay: Competitive fluorescence-binding assay with 1-NPN probe, recombinant MaltOBP24; conditions: MaltOBP24 Ki (dissociation constant), 1-NPN competition, mean ± SEM
T1 sequence (A0A1I9HZN3 1-169): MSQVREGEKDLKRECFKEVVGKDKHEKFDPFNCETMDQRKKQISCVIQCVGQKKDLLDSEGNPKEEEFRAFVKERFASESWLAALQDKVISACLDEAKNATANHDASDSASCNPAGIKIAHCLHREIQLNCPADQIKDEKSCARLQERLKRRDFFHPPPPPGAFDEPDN

DhelOBP10 [2] = biological target: T2, DhelOBP10 (Dastarcus helophoroides, UniProt A0A1I9HZP4); assay: Competitive fluorescence-binding assay with 1-NPN probe, recombinant DhelOBP10; conditions: for Ki: DhelOBP10 Ki (dissociation constant), 1-NPN competition, mean ± SEM
T2 sequence (A0A1I9HZP4 20-220): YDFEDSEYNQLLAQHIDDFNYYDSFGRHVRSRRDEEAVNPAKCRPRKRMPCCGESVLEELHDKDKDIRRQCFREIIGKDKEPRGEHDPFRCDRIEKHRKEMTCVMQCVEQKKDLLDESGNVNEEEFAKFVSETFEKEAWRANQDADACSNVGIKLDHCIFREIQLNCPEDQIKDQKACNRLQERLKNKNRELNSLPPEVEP
Outline: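 Recombinant signal-peptide-free DhelOBP10 from E. coli (pET-32b; 1 mM IPTG induction, 12 h at 16°C), dialysed into Tris pH 7.4 or 5.0. […] Ligands (1 mM methanol stock) were added to 0–20 μM; Ki = IC50/(1+[1-NPN]/K1-NPN). Mean ± SEM.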

MaltOBP24 [3] = assay: Fluorescence-quenching spectra assay, MaltOBP24; type: binding, Monochamus alternatus; conditions: for quenching mechanism of the interaction with MaltOBP24: change of Ksv with temperature 289–298 K, neutral pH
DhelOBP10 [4] = biological target: T2, DhelOBP10; assay: Fluorescence-quenching spectra assay, DhelOBP10; type: binding; conditions: for ΔS (entropy change): DhelOBP10, pH 7.4; for ΔH (enthalpy change): DhelOBP10, pH 7.4, 289 and 298 K; for Kd: Ka (apparent association constant); for quenching mechanism of the interaction with DhelOBP10: change of Ksv with temperature 289–298 K, neutral pH; for main acting force between ligand and DhelOBP10: from signs of ΔH and ΔS
Outline: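 Intrinsic fluorescence of 2 μM recombinant DhelOBP10 in 30 mM Tris-HCl (pH 7.4 or 5.0): excitation 289 nm, slits 15/10 nm, scan 300–500 nm. Ligand aliquots came from 1 mM stock, at 289 and 298 K. Ksv and Kq were taken from Stern–Volmer fits, Ka and n from double-log plots, and ΔG, ΔH, ΔS from thermodynamic equations to assign binding force.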

M. alternatus adults = assay: Y-tube olfactometer binary choice assay, M. alternatus adults; type: in vivo, Monochamus alternatus; conditions: for behavioral response of M. alternatus adults in Y-tube: untreated adults, in words
Outline: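 Field-collected adults kept singly at 25°C on fresh pine twigs. RNAi: 1 μg dsMaltOBP24 or dsGFP injected into the frons of 4-day-old adults under CO₂ narcosis, with non-injected controls, and tested 4 days later. Y-tube with 40 cm stem, 30 cm arms at 60°, airflow 300 mL/min. Odour was 10 µL of 100-fold paraffin-oil dilution versus paraffin oil. Insects had 5 min; ≥30 per sex, each tested once; Chi-square.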

D. helophoroides adults = assay: Y-tube olfactometer binary choice assay, D. helophoroides adults; type: in vivo, Dastarcus helophoroides; conditions: for attraction to D. helophoroides after silencing DhelOBP10: RNAi, compared with non-injected and dsGFP controls; for behavioral response of D. helophoroides adults in Y-tube: untreated adults, in words
Outline: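 Adults reared at 25°C on an artificial diet. RNAi: 4-day-old adults given 300 ng dsDhelOBP10 or dsGFP into the frons, with non-injected controls, and tested 4 days later. Y-tube with 15 cm stem, 12 cm arms at 75°, airflow 300 mL/min per arm. Odour was 10 µL of 100-fold paraffin-oil dilution on filter paper versus paraffin oil. Insects had 5 min; arms swapped; ≥60 insects (30 per sex), each tested once; Chi-square.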

SaveOBP3 = conditions: fluorescence-binding assays; ref Vandermoten et al., 2011; cited from earlier work
EbalOBP3 = conditions: fluorescence-binding assays; ref Vandermoten et al., 2011; cited from earlier work

Row | Compound | Ki (MaltOBP24 [1]; pH5.0) [µM] | Ki (MaltOBP24 [1]; pH7.4) [µM] | Ki (DhelOBP10 [2]; pH5.0) [µM] | Ki (DhelOBP10 [2]; pH7.4) [µM] | quenching mechanism of the interaction with MaltOBP24 (MaltOBP24 [3]) | ΔS (entropy change) (DhelOBP10 [4]) | Kq (bimolecular quenching constant) (DhelOBP10 [4]; DhelOBP10, pH 7.4, 289 K) [M⁻¹ s⁻¹] | Ksv (quenching constant) (DhelOBP10 [4]; DhelOBP10, pH 7.4, 289 K) | n (number of binding sites) (DhelOBP10 [4]; DhelOBP10, pH 7.4, 289 K) | ΔG (free energy change) (DhelOBP10 [4]; DhelOBP10, pH 7.4, 289 K) | Kq (bimolecular quenching constant) (DhelOBP10 [4]; DhelOBP10, pH 7.4, 298 K) [M⁻¹ s⁻¹] | Ksv (quenching constant) (DhelOBP10 [4]; DhelOBP10, pH 7.4, 298 K) | n (number of binding sites) (DhelOBP10 [4]; DhelOBP10, pH 7.4, 298 K) | ΔG (free energy change) (DhelOBP10 [4]; DhelOBP10, pH 7.4, 298 K) | quenching mechanism of the interaction with DhelOBP10 (DhelOBP10 [4]) | behavioral response of M. alternatus adults in Y-tube (M. alternatus adults) | behavioral response of D. helophoroides adults in Y-tube (D. helophoroides adults) | further results
1 | CC1=CCC2C(C1)C2(C)C (centres unmarked) [3-carene] | 23.5 ± 2.33 | 3.31 ± 0.68 | 13.9 ± 2.91 | 14.5 ± 2.61 | static quenching | 42.1 J/(mol·K) | 3.524e+11 | 3,524 ± 122.4 L·mol^−1 | 0.9999 ± 0.0605 | −19,760.09 J·mol^−1 | 2.97e+11 | 2,970 ± 15.32 L·mol^−1 | 0.9088 ± 0.0218 | −17,960.72 J·mol^−1 | static quenching | did not affect their behavior | significant preference | Ka (apparent association constant) (MaltOBP24 [3]; MaltOBP24, pH 7.4, 289 K): 9,394,307.39 L·mol^−1; Kq (bimolecular quenching constant) (MaltOBP24 [3]; MaltOBP24, pH 7.4, 289 K): 2.4156e+12 M⁻¹ s⁻¹; Ksv (quenching constant) (MaltOBP24 [3]; MaltOBP24, pH 7.4, 289 K): 24,156 ± 442.5 L·mol^−1; Ka (apparent association constant) (MaltOBP24 [3]; MaltOBP24, pH 7.4, 298 K): 3,347,243.70 L·mol^−1; Kq (bimolecular quenching constant) (MaltOBP24 [3]; MaltOBP24, pH 7.4, 298 K): 1.8949e+12 M⁻¹ s⁻¹; Ksv (quenching constant) (MaltOBP24 [3]; MaltOBP24, pH 7.4, 298 K): 18,949 ± 876.5 L·mol^−1; ΔH (enthalpy change) (DhelOBP10 [4]): −7,595.91 J·mol^−1; Kd (DhelOBP10 [4]; DhelOBP10, pH 7.4, 289 K): 268 µM; Kd (DhelOBP10 [4]; DhelOBP10, pH 7.4, 298 K): 711 µM; main acting force between ligand and DhelOBP10 (DhelOBP10 [4]): electrostatic force; attraction to D. helophoroides after silencing DhelOBP10 (D. helophoroides adults): significantly lower attraction index
2 | CC1=CC[C@@H]2[C@@H]3[C@H]1[C@@]2(C)CCCC3(C)C [(+)-α-longipinene] |  |  |  |  |  |  |  |  |  |  |  |  |  |  | dynamic quenching |  |  | 
3 | C=CC(=C)CC/C=C(\C)CCC=C(C)C [(E)-β-farnesene] |  |  |  |  |  |  |  |  |  |  |  |  |  |  |  |  |  | affinity with SaveOBP3 (SaveOBP3): high affinity; affinity with EbalOBP3 (EbalOBP3): high affinity
4 | C=C1CC[C@H]2O[C@]2(C)CC[C@@H]2[C@@H]1CC2(C)C [(−)-caryophyllene oxide] | 38.5 ± 3.44 | 24.2 ± 1.94 | 3.65 ± 0.34 | 15.7 ± 1.26 |  |  |  |  |  |  |  |  |  |  |  |  |  | 
5 | C=C(C)[C@H]1CC=C(C)CC1 [R-(+)-limonene] |  |  |  |  | dynamic quenching | 0.01114 kcal/mol | 6.287e+11 | 6,287 ± 91.45 L·mol^−1 | 0.9715 ± 0.0292 | −20,458.37 J·mol^−1 | 4.016e+11 | 4,016 ± 108.1 L·mol^−1 | 0.9324 ± 0.0422 | −18,738.30 J·mol^−1 | static quenching | did not affect their behavior | significant preference | ligand-binding affinity with DhelOBP10 (class) (DhelOBP10 [2]; fluorescence binding combined with quenching): high (high if the Ki values <20 μM); Ka (apparent association constant) (DhelOBP10 [4]; DhelOBP10, pH 7.4, 289 K): 4,986.95 L·mol^−1; ΔH (enthalpy change) (DhelOBP10 [4]): −6,986.94 J·mol^−1; Ka (apparent association constant) (DhelOBP10 [4]; DhelOBP10, pH 7.4, 298 K): 1,925.95 L·mol^−1; attraction to D. helophoroides after silencing DhelOBP10 (D. helophoroides adults): not altered
6 | C=C1C2CCC(C2)C1(C)C (centres unmarked) [camphene] | > 50 | 22.1 ± 3.21 | 8.29 ± 1.99 | 24.5 ± 2.44 |  |  |  |  |  |  |  |  |  |  |  |  |  | 
7 | CC12CCC(CC1=O)C2(C)C (centres unmarked) [camphor] | > 50 | > 50 | 9.09 ± 1.7 | 33.8 ± 1.04 |  |  |  |  |  |  |  |  |  |  |  |  |  | 
8 | C=CC(=C)CCC=C(C)C [myrcene] | 22.4 ± 2.29 | 24.3 ± 3.95 | 3.93 ± 0.71 | 28.7 ± 1.12 |  |  |  |  |  |  |  |  |  |  |  |  |  | 
9 | CC1=CCC(=C(C)C)CC1 [α-terpinolene] |  |  |  |  | static quenching | 0.008678 kcal/mol | 5.736e+11 | 5,736 ± 153.1 L·mol^−1 | 1.0321 ± 0.0670 | −21,851.44 J·mol^−1 | 2.139e+11 | 2,139 ± 58.09 L·mol^−1 | 0.9823 ± 0.1034 | −18,944.55 J·mol^−1 | static quenching | did not affect their behavior | did not show preference | Ka (apparent association constant) (MaltOBP24 [3]; MaltOBP24, pH 7.4, 289 K): 5,449,703.40 L·mol^−1; Kq (bimolecular quenching constant) (MaltOBP24 [3]; MaltOBP24, pH 7.4, 289 K): 2.5179e+12 M⁻¹ s⁻¹; Ksv (quenching constant) (MaltOBP24 [3]; MaltOBP24, pH 7.4, 289 K): 25,179 ± 659.6 L·mol^−1; Ka (apparent association constant) (MaltOBP24 [3]; MaltOBP24, pH 7.4, 298 K): 2,525,092.74 L·mol^−1; Kq (bimolecular quenching constant) (MaltOBP24 [3]; MaltOBP24, pH 7.4, 298 K): 2.0347e+12 M⁻¹ s⁻¹; Ksv (quenching constant) (MaltOBP24 [3]; MaltOBP24, pH 7.4, 298 K): 20,347 ± 501.6 L·mol^−1; Ka (apparent association constant) (DhelOBP10 [4]; DhelOBP10, pH 7.4, 289 K): 8,904.93 L·mol^−1; ΔH (enthalpy change) (DhelOBP10 [4]): −11,356.86 J·mol^−1; Ka (apparent association constant) (DhelOBP10 [4]; DhelOBP10, pH 7.4, 298 K): 2,093.14 L·mol^−1; main acting force between ligand and DhelOBP10 (DhelOBP10 [4]): electrostatic force
10 | (+)-fenchone |  |  |  |  | static quenching | 0.01694 kcal/mol | 3.742e+11 | 3,742 ± 92.59 L·mol^−1 | 0.9404 ± 0.0271 | −18,347.45 J·mol^−1 | 2.913e+11 | 2,913 ± 190.8 L·mol^−1 | 0.9471 ± 0.0676 | −18,846.32 J·mol^−1 | static quenching | significantly attracted; also recorded: could attract adults | significantly attracted; also recorded: significant preference | Ka (apparent association constant) (MaltOBP24 [3]; MaltOBP24, pH 7.4, 289 K): 3,312,799.36 L·mol^−1; Kq (bimolecular quenching constant) (MaltOBP24 [3]; MaltOBP24, pH 7.4, 289 K): 2.4531e+12 M⁻¹ s⁻¹; Ksv (quenching constant) (MaltOBP24 [3]; MaltOBP24, pH 7.4, 289 K): 24,531 ± 303.9 L·mol^−1; Ka (apparent association constant) (MaltOBP24 [3]; MaltOBP24, pH 7.4, 298 K): 2,154,595.09 L·mol^−1; Kq (bimolecular quenching constant) (MaltOBP24 [3]; MaltOBP24, pH 7.4, 298 K): 1.4813e+12 M⁻¹ s⁻¹; Ksv (quenching constant) (MaltOBP24 [3]; MaltOBP24, pH 7.4, 298 K): 14,813 ± 141.8 L·mol^−1; Ka (apparent association constant) (DhelOBP10 [4]; DhelOBP10, pH 7.4, 289 K): 2,071.51 L·mol^−1; Ka (apparent association constant) (DhelOBP10 [4]; DhelOBP10, pH 7.4, 298 K): 2,011.77 L·mol^−1; main acting force between ligand and DhelOBP10 (DhelOBP10 [4]): hydrophobic; attraction index to M. alternatus after silencing MaltOBP24 (M. alternatus adults; RNAi, compared with non-injected and dsGFP controls): significantly decreased; attraction to D. helophoroides after silencing DhelOBP10 (D. helophoroides adults): significantly decreased
11 | (+)-α-pinene |  |  |  |  | dynamic quenching |  |  |  |  |  |  |  |  |  |  |  |  | 
